Laboratory results taken from ChEMBL document CHEMBL4834437, “Improvement of Oral Bioavailability of Pyrazolo-Pyridone Inhibitors of the Interaction of DCN1/2 and UBE2M” (J Med Chem, 2021).

What was measured:
[1] = mouse, in vivo, po, 50 mg/kg, 24 h
[2] = Toxicity in C57BL/6 mouse assessed as adverse effect at 50 mg/kg, po administered as single dose measured after 48 hrs; assay type: organism-based; conditions: in vivo
Summary of the method: (§1)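 Mice were watched for adverse reactions for 48 h after a single iv (15 mg/kg) or oral (50 mg/kg) dose. Vehicle was EtOH/PG/PEG/PBS (10/10/40/39, pH 7.4) with 1% (w/v) […]-β-cyclodextrin.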

[3] = Toxicity in C57BL/6 mouse assessed as adverse effect at 15 mg/kg, iv administered as single dose measured after 48 hrs; assay type: organism-based; conditions: in vivo
Summary of the method: as §1

[4] = Oral bioavailability in C57BL/6 mouse at 50 mg/kg administered as single dose measured up to 24 hrs by LC/MS analysis; assay type: ADME, organism-based; conditions: in vivo
Summary of the method: (§2)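 Single dose given to mice either intravenously at 15 mg/kg or orally at 50 mg/kg. Plasma drug concentration was followed over 24 h. Concentrations below LLOQ were reported as half LLOQ.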

[5] = AUC in C57BL/6 mouse at 50 mg/kg, po administered as single dose measured up to 24 hrs by LC/MS analysis; assay type: ADME, organism-based; set-up: route oral, dose 50 mg/kg, time <=24; conditions: in vivo
Summary of the method: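 Plasma drug concentration followed over 24 h. Concentrations below LLOQ were entered as half LLOQ. The same formulation was used for a separate intravenous arm at 15 mg/kg.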

[6] = Toxicity in C57BL/6 mouse assessed as effect on monocyte level at 50 mg/kg, po administered as 10 consecutive doses measured after 48 hrs; assay type: organism-based; conditions: in vivo
[7] = Toxicity in C57BL/6 mouse assessed as effect on lymphocyte level at 50 mg/kg, po administered as 10 consecutive doses measured after 48 hrs; assay type: organism-based; conditions: in vivo
[8] = Toxicity in C57BL/6 mouse assessed as effect on alkaline phosphatase level at 200 mg/kg, po administered as single dose measured after 48 hrs; assay type: organism-based; conditions: in vivo
[9] = Toxicity in po dosed C57BL/6 mouse assessed as maximum tolerated dose administered as single dose measured after 48 hrs; assay type: organism-based; conditions: in vivo
[10] = Toxicity in C57BL/6 mouse assessed as effect on BUN at 50 mg/kg, po administered as 10 consecutive doses measured after 48 hrs; assay type: organism-based; conditions: in vivo
[11] = Toxicity in C57BL/6 mouse assessed as effect on alkaline phosphatase level at 50 mg/kg, po administered as 10 consecutive doses measured after 48 hrs; assay type: organism-based; conditions: in vivo
[12] = Toxicity in C57BL/6 mouse assessed as effect on MCH level at 50 mg/kg, po administered as 10 consecutive doses measured after 48 hrs; assay type: organism-based; conditions: in vivo
[13] = Toxicity in C57BL/6 mouse assessed as effect on BUN/creatinine ratio at 50 mg/kg, po administered as 10 consecutive doses measured after 48 hrs; assay type: organism-based; conditions: in vivo
[14] = Toxicity in C57BL/6 mouse assessed as effect on A/G ratio at 50 mg/kg, po administered as 10 consecutive doses measured after 48 hrs; assay type: organism-based; conditions: in vivo
[15] = Toxicity in C57BL/6 mouse assessed as effect on A/G ratio at 200 mg/kg, po administered as single dose measured after 48 hrs; assay type: organism-based; conditions: in vivo
[16] = Toxicity in C57BL/6 mouse assessed as effect on ALT level at 200 mg/kg, po administered as single dose measured after 48 hrs; assay type: organism-based; conditions: in vivo
[17] = Toxicity in C57BL/6 mouse assessed as effect on total bilirubin level at 200 mg/kg, po administered as single dose measured after 48 hrs; assay type: organism-based; conditions: in vivo
[18] = Toxicity in C57BL/6 mouse assessed as effect on platelet level at 50 mg/kg, po administered as 10 consecutive doses measured after 48 hrs; assay type: organism-based; conditions: in vivo
[19] = Toxicity in C57BL/6 mouse assessed as effect on chloride level at 50 mg/kg, po administered as 10 consecutive doses measured after 48 hrs; assay type: organism-based; conditions: in vivo
[20] = Toxicity in C57BL/6 mouse assessed as effect on total bilirubin level at 50 mg/kg, po administered as 10 consecutive doses measured after 48 hrs; assay type: organism-based; conditions: in vivo
[21] = Toxicity in C57BL/6 mouse assessed as effect on CPK level at 50 mg/kg, po administered as 10 consecutive doses measured after 48 hrs; assay type: organism-based; conditions: in vivo
[22] = Toxicity in C57BL/6 mouse assessed as effect on Na/K ratio at 200 mg/kg, po administered as single dose measured after 48 hrs; assay type: organism-based; conditions: in vivo
[23] = Toxicity in C57BL/6 mouse assessed as effect on calcium level at 50 mg/kg, po administered as 10 consecutive doses measured after 48 hrs; assay type: organism-based; conditions: in vivo
[24] = Toxicity in C57BL/6 mouse assessed as effect on globulin level at 50 mg/kg, po administered as 10 consecutive doses measured after 48 hrs; assay type: organism-based; conditions: in vivo
[25] = Toxicity in C57BL/6 mouse assessed as effect on BUN/creatinine ratio at 200 mg/kg, po administered as single dose measured after 48 hrs; assay type: organism-based; conditions: in vivo
[26] = Toxicity in C57BL/6 mouse assessed as effect on CPK level at 200 mg/kg, po administered as single dose measured after 48 hrs; assay type: organism-based; conditions: in vivo
[27] = Toxicity in C57BL/6 mouse assessed as effect on globulin level at 200 mg/kg, po administered as single dose measured after 48 hrs; assay type: organism-based; conditions: in vivo
[28] = Toxicity in C57BL/6 mouse assessed as effect on basophil level at 50 mg/kg, po administered as 10 consecutive doses measured after 48 hrs; assay type: organism-based; conditions: in vivo
[29] = Oral bioavailability in C57BL/6 mouse; assay type: ADME, organism-based; conditions: in vivo
Summary of the method: as §2

[30] = Toxicity in C57BL/6 mouse assessed as effect on AST level at 200 mg/kg, po administered as single dose measured after 48 hrs; assay type: organism-based; conditions: in vivo
[31] = Toxicity in C57BL/6 mouse assessed as effect on AST level at 50 mg/kg, po administered as 10 consecutive doses measured after 48 hrs; assay type: organism-based; conditions: in vivo
[32] = Toxicity in C57BL/6 mouse assessed as effect on phosphorous level at 200 mg/kg, po administered as single dose measured after 48 hrs; assay type: organism-based; conditions: in vivo
[33] = Toxicity in C57BL/6 mouse assessed as effect on BUN at 200 mg/kg, po administered as single dose measured after 48 hrs; assay type: organism-based; conditions: in vivo
[34] = Toxicity in C57BL/6 mouse assessed as effect on albumin level at 200 mg/kg, po administered as single dose measured after 48 hrs; assay type: organism-based; conditions: in vivo
[35] = Toxicity in C57BL/6 mouse assessed as effect on WBC level at 50 mg/kg, po administered as 10 consecutive doses measured after 48 hrs; assay type: organism-based; conditions: in vivo
[36] = Toxicity in C57BL/6 mouse assessed as effect on MCHC level at 50 mg/kg, po administered as 10 consecutive doses measured after 48 hrs; assay type: organism-based; conditions: in vivo
[37] = Toxicity in C57BL/6 mouse assessed as effect on MCV level at 50 mg/kg, po administered as 10 consecutive doses measured after 48 hrs; assay type: organism-based; conditions: in vivo
[38] = Toxicity in C57BL/6 mouse assessed as effect on calcium level at 200 mg/kg, po administered as single dose measured after 48 hrs; assay type: organism-based; conditions: in vivo
[39] = Toxicity in C57BL/6 mouse assessed as effect on albumin level at 50 mg/kg, po administered as 10 consecutive doses measured after 48 hrs; assay type: organism-based; conditions: in vivo
[40] = Toxicity in C57BL/6 mouse assessed as effect on ALT level at 50 mg/kg, po administered as 10 consecutive doses measured after 48 hrs; assay type: organism-based; conditions: in vivo
[41] = Toxicity in po dosed C57BL/6 mouse assessed as maximum tolerated dose administered as 10 consecutive doses measured after 48 hrs; assay type: organism-based; conditions: in vivo
[42] = Toxicity in C57BL/6 mouse assessed as effect on RBC level at 50 mg/kg, po administered as 10 consecutive doses measured after 48 hrs; assay type: organism-based; conditions: in vivo
[43] = Toxicity in C57BL/6 mouse assessed as effect on chloride level at 200 mg/kg, po administered as single dose measured after 48 hrs; assay type: organism-based; conditions: in vivo
[44] = Toxicity in C57BL/6 mouse assessed as effect on glucose level at 50 mg/kg, po administered as 10 consecutive doses measured after 48 hrs; assay type: organism-based; conditions: in vivo
[45] = Toxicity in C57BL/6 mouse assessed as effect on neutrophil level at 50 mg/kg, po administered as 10 consecutive doses measured after 48 hrs; assay type: organism-based; conditions: in vivo
HCC95 = test: Inhibition of colony formation in human HCC95 cells at 10 uM measured after 10 days by nitroblue tetrazolium chloride reagent based assay relative to control; conditions: HCC95, 240 h
[46] = Toxicity in C57BL/6 mouse assessed as effect on creatinine level at 200 mg/kg, po administered as single dose measured after 48 hrs; assay type: organism-based; conditions: in vivo
[47] = Toxicity in C57BL/6 mouse assessed as effect on HGB level at 50 mg/kg, po administered as 10 consecutive doses measured after 48 hrs; assay type: organism-based; conditions: in vivo
[48] = Toxicity in C57BL/6 mouse assessed as effect on creatinine level at 50 mg/kg, po administered as 10 consecutive doses measured after 48 hrs; assay type: organism-based; conditions: in vivo
[49] = Toxicity in C57BL/6 mouse assessed as effect on potassium level at 50 mg/kg, po administered as 10 consecutive doses measured after 48 hrs; assay type: organism-based; conditions: in vivo
[50] = Toxicity in C57BL/6 mouse assessed as effect on cholesterol level at 200 mg/kg, po administered as single dose measured after 48 hrs; assay type: organism-based; conditions: in vivo
[51] = Toxicity in C57BL/6 mouse assessed as effect on HCT level at 50 mg/kg, po administered as 10 consecutive doses measured after 48 hrs; assay type: organism-based; conditions: in vivo
[52] = Toxicity in C57BL/6 mouse assessed as effect on cholesterol level at 50 mg/kg, po administered as 10 consecutive doses measured after 48 hrs; assay type: organism-based; conditions: in vivo
[53] = Toxicity in C57BL/6 mouse assessed as effect on sodium level at 50 mg/kg, po administered as 10 consecutive doses measured after 48 hrs; assay type: organism-based; conditions: in vivo
[54] = Toxicity in C57BL/6 mouse assessed as effect on Na/K ratio at 50 mg/kg, po administered as 10 consecutive doses measured after 48 hrs; assay type: organism-based; conditions: in vivo
[55] = Toxicity in C57BL/6 mouse assessed as effect on eosinophil level at 50 mg/kg, po administered as 10 consecutive doses measured after 48 hrs; assay type: organism-based; conditions: in vivo
[56] = Toxicity in C57BL/6 mouse assessed as effect on potassium level at 200 mg/kg, po administered as single dose measured after 48 hrs; assay type: organism-based; conditions: in vivo
in vivo = conditions: C57BL/6, mouse, plasma
[57] = Toxicity in C57BL/6 mouse assessed as effect on glucose level at 200 mg/kg, po administered as single dose measured after 48 hrs; assay type: organism-based; conditions: in vivo
[58] = Toxicity in C57BL/6 mouse assessed as effect on phosphorous level at 50 mg/kg, po administered as 10 consecutive doses measured after 48 hrs; assay type: organism-based; conditions: in vivo
[59] = Toxicity in C57BL/6 mouse assessed as effect on sodium level at 200 mg/kg, po administered as single dose measured after 48 hrs; assay type: organism-based; conditions: in vivo

CCN1C(=O)[C@@H](NC(=O)c2cccc(C)c2)[C@@H](c2ccc(F)cc2)c2c(C)nn(-c3ccccc3)c21 (relative stereo)
360 nM: Cmax [1]
Non-Toxic: Activity [2] | Activity [3]

CCN1C(=O)[C@@H](NC(=O)c2cccc(C(F)(F)F)c2)[C@@H](c2ccc(F)cc2)c2c(C)nn(-c3ccccc3)c21 (relative stereo)
23.8 µM·h: AUC at 24 h [5]
1150 nM: Cmax [1]
36%: F [4]

CCN1C(=O)[C@@H](NC(=O)c2cccc(C(F)(F)F)c2)[C@@H](c2ccc(F)cc2)c2c(CN)nn(-c3ccccc3)c21 (relative stereo)
20 mL/min/kg: clearance (in vivo)
6000 nM: Cmax [1]
Non-Toxic: Activity [6] | Activity [7] | Activity [8] | Activity [10] | Activity [11] | Activity [12] | Activity [13] | Activity [14] | Activity [15] | Activity [16] | Activity [17] | Activity [18] | Activity [19] | Activity [20] | Activity [21] | Activity [22] | Activity [23] | Activity [24] | Activity [25] | Activity [26] | Activity [27] | Activity [28] | Activity [30] | Activity [31] | Activity [32] | Activity [33] | Activity [34] | Activity [35] | Activity [36] | Activity [37] | Activity [38] | Activity [39] | Activity [40] | Activity [42] | Activity [43] | Activity [44] | Activity [45] | Activity [46] | Activity [47] | Activity [48] | Activity [49] | Activity [50] | Activity [51] | Activity [52] | Activity [53] | Activity [54] | Activity [55] | Activity [56] | Activity [57] | Activity [58] | Activity [59]
100%: inhibition at 10 µM (HCC95)
200 mg/kg: MTD at 48 h [9]
92%: bioavailability [29]
50 mg/kg: MTD at 48 h [41]
